Data published in ChEMBL document CHEMBL1154198, “Chemical genetics of Plasmodium falciparum” (Nature, 2010).

Columns and labels:
[1] = tested on: Plasmodium falciparum; assay: ST_JUDE: Cytotoxicity against Plasmodium falciparum SB-A6; format: functional, organism-based
[2] = tested on: Toxoplasma gondii; assay: ST_JUDE: Growth inhibition of to Toxoplasma gondii, in human U-2OS cells, as measured by luciferase.; format: functional, organism-based; conditions: RH, U2OS
Procedure, shortened: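 T. gondii parasites engineered to express luciferase; drug sensitivity read by luminescence.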

[3] = tested on: Plasmodium falciparum; assay: ST_JUDE: Cytotoxicity against Plasmodium falciparum V1/S; format: functional, organism-based
[4] = ST_JUDE: Cytotoxicity using luciferase to measure ATP as an indicator of the viability of human Burkitt''s lymphoma lymphoblast cells (Raji); format: toxicity, cell-based
[5] = tested on: Plasmodium falciparum; assay: ST_JUDE: Cytotoxicity against Plasmodium falciparum Dd2; format: functional, organism-based
[6] = tested on: Trypanosoma brucei; assay: ST_JUDE: Cytotoxicity using luciferase to measure ATP as an indicator of the viability of Trypanosoma brucei; format: functional, organism-based
[7] = tested on: Plasmodium falciparum; assay: ST_JUDE: Cytotoxicity against Plasmodium falciparum K1; format: functional, organism-based
Procedure, shortened: (§1)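 Asexual P. falciparum grown in human erythrocytes, exposed to compounds for 72 h, and growth read as the DNA quantity in treated versus control cultures. Dose-response run at 12 concentrations from 10 μM to 5 nM.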

[8] = ST_JUDE: Cytotoxicity using luciferase to measure ATP as an indicator of the viability of human epithelial embryonic kidney cells (HEK293); format: toxicity, cell-based
[9] = tested on: Plasmodium falciparum; assay: ST_JUDE: Plasmodium falciparum 3D7 EC50 (uM) as measured by SYBR green dye; format: functional, organism-based
[10] = tested on: Plasmodium falciparum; assay: ST_JUDE: Cytotoxicity against Plasmodium falciparum 3D7; format: functional, organism-based; procedure, shortened: as §1
[11] = ST_JUDE: Cytotoxicity using luciferase to measure ATP as an indicator of the viability of human foreskin fibroblast cells (BJ); format: toxicity, cell-based
[12] = ST_JUDE: Cytotoxicity using luciferase to measure ATP as an indicator of the viability of human epithelial hepatocellular carcinoma cells (HepG2); format: toxicity, cell-based
[13] = tested on: Plasmodium falciparum; assay: ST_JUDE: Cytotoxicity against Plasmodium falciparum W2; format: functional, organism-based
[14] = tested on: Plasmodium falciparum; assay: ST_JUDE: Plasmodium falciparum K1 EC50 (uM) as measured by SYBR green dye; format: functional, organism-based
[15] = tested on: Leishmania major; assay: ST_JUDE: Cytotoxicity using Alamar Blue to measure viability of Leishmania major; format: functional, organism-based
Procedure, shortened: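 L. major promastigotes; drug susceptibility read with Alamar Blue.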

[16] = tested on: Plasmodium falciparum; assay: ST_JUDE: Cytotoxicity against Plasmodium falciparum D10 transfected with yeast DHOD; format: functional, organism-based

Row | SMILES | EC50 [1] [nM] | EC50 [2] [µM] | EC50 [3] [nM] | EC50 [4] [µM] | EC50 [5] [nM] | EC50 [6] [µM] | EC50 [7] [nM] | EC50 [8] [µM] | EC50 [9] [nM] | EC50 [10] [nM] | EC50 [11] [µM] | EC50 [12] [µM] | EC50 [13] [nM] | EC50 [14] [nM] | EC50 [15] [µM] | EC50 [16] [nM]
1 | CC(C)(C)c1cc(C2C(C#N)=C(N)OC3=C2C(=O)CCC3)cc(C(C)(C)C)c1O (stereo not drawn) | 2530 | 1.34 | 1520 | 3.04 | 2530 | 5.46 | 1860 | > 36.2 | 1350 | 1850 | > 36.2 | 3.03 | 3440 | 427 | > 15.5 | 2390
2 | CCN(CC)Cc1cc(Nc2ccnc3cc(Cl)ccc23)ccc1O | 32.5 | > 22.1 | 45 | > 40.2 | 74.4 | > 38.6 | 42.6 | > 40.2 | 28.6 | 44.3 | > 40.2 | > 40.2 | 12 | 26.1 | > 17.2 | 49.9
3 | CC(C)CN1C(=O)c2ccccc2C(C(=O)Nc2ccc(F)c(Cl)c2)C1c1cccs1 (stereo not drawn) | 1390 | > 23.2 | 1680 | > 42.3 | 421 | 2.62 | 421 | > 42.3 | 89.7 | 378 | > 42.3 | 38.1 | 152 | 173 | > 18.1 | 1310
4 | CC(=O)N(C1=C(N(C)C)C(=O)c2ccccc2C1=O)c1ccc(F)cc1 | 29.7 | 0.63 | 11.9 | 0.284 | 12.5 | 0.571 | 15.2 | 7.54 | 68.5 | 12.1 | 3.83 | 0.713 | 77.3 | 144 | > 13.7 | 17.6
5 | O=C1C(Nc2ccc(Br)cc2)=C(n2nnc3ccccc32)C(=O)c2ccccc21 | 80.1 | > 13.6 | 32.6 | > 24.8 | 590 | 1.31 | 24.5 | > 24.8 | 28.2 | 60.2 | > 24.8 | > 24.8 | > 6370 | 21.6 | > 10.6 | 59.3
6 | Oc1ccc(Br)cc1CN1CCN(C2CC3CCC2C3)CC1 (stereo not drawn) | 953 | > 20.9 | 290 | > 38.2 | 285 | > 36.6 | 131 | > 38.2 | 289 | 501 | > 38.2 | > 38.2 | 519 | 181 | > 16.4 | 864
7 | CCOc1cc(C2CC(=O)NC3=C2C(=O)CC(c2ccccc2Cl)C3)cc(Cl)c1O (stereo not drawn) | 1150 | > 23.7 | 1080 | > 43.2 | 1020 | 19.7 | 916 | > 43.2 | 500 | 890 | > 43.2 | > 43.2 | 860 | 212 | > 18.5 | 1210
8 | CCO/C(O)=C1\C(C)=NC2=C(C(=O)CC(c3ccc(OC)c(OC)c3)C2)C1c1cccc(C)c1 (stereo not drawn) | 602 | > 22.3 | 1180 | > 40.6 | 2080 | > 39 | 950 | > 40.6 | 1020 | 1100 | > 40.6 | > 40.6 | 816 | 633 | > 17.4 | 1360
9 | CCOc1cc(C2CC(=O)NC3=C2C(=O)CC(c2cc(OC)ccc2OC)C3)ccc1O (stereo not drawn) | 1130 | > 22.4 | 1660 | > 40.9 | 1380 | > 39.2 | 1090 | > 40.9 | 1070 | 1050 | > 40.9 | > 40.9 | 1980 | 1280 | > 17.5 | 1140
10 | COc1ccc(C2CC3=NC(C)=C(C(=O)OC(C)C)C(c4ccccc4Cl)C3=C(O)C2)cc1OC (stereo not drawn) | 35 | 14.6 | 87.6 | > 41.2 | 58.2 | 6.77 | 53.8 | > 41.2 | 35.8 | 87 | > 41.2 | > 41.2 | 40.6 | 17.8 | > 17.6 | 45.5
11 | CC(C)c1ccc(NC(=O)/C=C/c2ccccc2Cl)cc1 | > 10500 | > 22.3 | > 10500 | > 40.7 | 1610 | 23.1 | > 10500 | > 40.7 | 1100 | > 10500 | > 40.7 | > 40.7 | 416 | 942 | > 17.4 | > 10500
12 | C[n+]1ccccc1/C=C/c1ccc([N+](=O)[O-])cc1 | 1080 | > 18.5 | 858 | > 33.8 | 1040 | > 32.4 | 745 | > 33.8 | 1410 | 804 | > 33.8 | > 33.8 | 4230 | 1420 | > 14.5 | 899
13 | COc1cc(OC)c(NC(=O)C2c3ccccc3C(=O)N(CC(C)C)C2c2cccs2)cc1Cl (stereo not drawn) | 83.1 | > 24.7 | 131 | > 45.1 | 54.8 | 7.71 | 93 | > 45.1 | 20.5 | 47.3 | > 45.1 | > 45.1 | 16 | 20.3 | > 19.3 | 71.9
